As a reminder, the pIC50 is the negative decadic logarithm of the IC50, by convention in mol/L. Low values mean a large IC50, high ones a small IC50. A word on the inhibition in vivo: it is the share of the control response that was lost under treatment. What is called T/C is the result in the treated group divided by that in the control group, in per cent.

pIC50: −log10 of the molar value.

The nature of assay [1]: Tested in vitro inhibitory activity against human oral epidermoid carcinoma KB cells. It counts as functional, cell-based. A digest of the protocol:
(§1)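 MTT growth assay: 2 × 10³ cells/well exposed to compound or left untreated for 72 h. MTT then added for 4 h more; formazan dissolved in DMSO and OD read at 540 nm. % inhibition = [1 − OD sample/OD control] × 100. IC₅₀ (μM) is the concentration giving 50% growth inhibition. Single-concentration inhibition measured at 100 μg/mL.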

Another assay concerns L1210. As to the kind of experiment: Tested in vitro inhibitory activity against murine leukemia L1210. It counts as functional, cell-based. Particulars: Mus musculus. In short, it runs like this:
as §1

In assay [2] the test system is Mus musculus. As to the kind of experiment: Weight change in M5076 mouse reticulum cell sarcoma after administration at 125 mg/kg orally. Format: functional. Particulars: route oral. In short, it runs like this:
(§2)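 Female BDF₁ mice with subcutaneous axillary M5076 (10⁶ cells), oral dosing on days 1, 4, 7, 10, 13 and 16 in saline or 5% DMA/0.5% CMC. Body weight change (g) = mean weight on day 20 minus mean weight on day 1.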

The subject of assay [3] is Mus musculus. Put plainly: Tested for 60-day survivors after administration at 500 mg/kg orally in M5076 mouse reticulum cell sarcoma. Format: functional. Particulars: route oral. In short, it runs like this:
(§3)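 Female BD2F1 mice were implanted s.c. with 1 × 10^6 M5076 cells and dosed orally on days 1, 4, 7, 10, 13 and 16. Vehicle was saline or 5% DMA in 0.5% CMC. Groups had six mice (three at 400 mg/kg), with nine untreated controls. The number of mice alive at 60 days was counted.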

Assay [4] concerns Mus musculus. As to the kind of experiment: Tested for 60-day survivors after administration at 750 mg/kg orally in M5076 mouse reticulum cell sarcoma. It counts as functional. Particulars: route oral. In short, it runs like this:
as §3

Assay [5] has as its system Mus musculus. As to the kind of experiment: Tested for 60-day survivors after administration at 62.5 mg/kg orally in M5076 mouse reticulum cell sarcoma. Format: functional. Particulars: route oral. In short, it runs like this:
as §3

Assay [6] deals with Mus musculus. As to the kind of experiment: Percent inhibition against M5076 mouse reticulum cell sarcoma after administration at 750 mg/kg orally on day 20. Format: functional. The conditions noted are these: M5076, 480 h, route oral. In short, it runs like this:
(§4)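 M5076 cells (10⁶ viable, counted by Trypan blue exclusion) implanted subcutaneously into the axillary region of female BDF₁ mice. Drug given orally on days 1, 4, 7, 10, 13 and 16 after inoculation, in saline or in 5% dimethylacetamide/0.5% carboxymethyl cellulose. Six mice per group (three at 400 mg/kg); untreated controls, nine mice. Tumor volume = 0.5 × length × width²; inhibition (%) = (1 − Vt/Vc) × 100 on day 20.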

Assay [7] has as its system Mus musculus. Put plainly: Percent inhibition against M5076 mouse reticulum cell sarcoma after administration at 500 mg/kg orally on day 20. Particulars: M5076, 480 h, route oral. Format: functional. A digest of the protocol:
as §4

For assay [8], the system named is Mus musculus. Put plainly: Weight change in M5076 mouse reticulum cell sarcoma after administration at 250 mg/kg orally. Format: functional. The conditions noted are these: route oral. In short, it runs like this: as §2
The test system of assay [9] is Mus musculus. Put plainly: Percent treated was determined after administration at 250 mg/kg orally. Format: functional. Particulars: route oral. In short, it runs like this:
(§5)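 Female BDF₁ mice bearing subcutaneous M5076 (10⁶ cells, axillary). Oral dosing in saline or 5% DMA/0.5% CMC on days 1, 4, 7, 10, 13 and 16. Groups of six (three at 400 mg/kg), nine untreated controls. T/C (%) = median survival day of treated/median survival day of untreated controls × 100; 60-day survivors also recorded.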

The test system of assay [10] is Mus musculus. As to the kind of experiment: Weight change in M5076 mouse reticulum cell sarcoma after administration at 750 mg/kg orally. It counts as functional. The conditions noted are these: route oral. In short, it runs like this:
as §2

Assay [11] deals with Mus musculus. As to the kind of experiment: Percent inhibition against M5076 mouse reticulum cell sarcoma after administration at 125 mg/kg orally on day 20. Format: functional. Particulars: M5076, 480 h, route oral. In short, it runs like this:
as §4

The test system of assay [12] is Mus musculus. Put plainly: Percent inhibition against M5076 mouse reticulum cell sarcoma after administration at 62.5 mg/kg orally on day 20. Format: functional. Particulars: M5076, 480 h, route oral. A digest of the protocol: as §4
Assay [13] concerns Mus musculus. As to the kind of experiment: Percent treated was determined after administration at 500 mg/kg orally. Format: functional. The conditions noted are these: route oral. In short, it runs like this:
as §5

In assay [14] the test system is Mus musculus. Put plainly: Tested for 60-day survivors after administration at 125 mg/kg orally in M5076 mouse reticulum cell sarcoma. Format: functional. Particulars: route oral. A digest of the protocol:
as §3

Assay [15] deals with Mus musculus. As to the kind of experiment: Percent treated was determined after administration at 62.5 mg/kg orally. Format: functional. The conditions noted are these: route oral. A digest of the protocol:
as §5

In assay [16] the test system is Mus musculus. As to the kind of experiment: Weight change in M5076 mouse reticulum cell sarcoma after administration at 62.5 mg/kg orally. It counts as functional. The conditions noted are these: route oral. In short, it runs like this: as §2
Assay [17] deals with Mus musculus. As to the kind of experiment: Percent inhibition against M5076 mouse reticulum cell sarcoma after administration at 250 mg/kg orally on day 20. Format: functional. The conditions noted are these: M5076, 480 h, route oral. In short, it runs like this: as §4
Assay [18] deals with Mus musculus. Put plainly: Tested for 60-day survivors after administration at 250 mg/kg orally in M5076 mouse reticulum cell sarcoma. It counts as functional. Particulars: route oral. A digest of the protocol: as §3
The test system of assay [19] is Mus musculus. Put plainly: Weight change in M5076 mouse reticulum cell sarcoma after administration at 500 mg/kg orally. It counts as functional. Particulars: route oral. A digest of the protocol: as §2
The subject of assay [20] is Mus musculus. Put plainly: Percent treated was determined after administration at 125 mg/kg orally. Format: functional. The conditions noted are these: route oral. A digest of the protocol:
as §5

Assay [21] relates to Mus musculus. As to the kind of experiment: Percent treated was determined after administration at 750 mg/kg orally. It counts as functional. The conditions noted are these: route oral. In short, it runs like this:
as §5

On to `CC(=O)Nc1ccn([C@@H]2O[C@H](CO)C=C2C#N)c(=O)n1`, for which the pIC50 in assay [1] is 4.01; in the assay with L1210, 4.16.
For `C[C@H]1O[C@@H](n2cc(F)c(=O)[nH]c2=O)[C@H](O)[C@@H]1O` [DOXIFLURIDINE], the Weight change in the assay with Mus musculus [2] was found to be 1.8 g; with Mus musculus [8] it was 2 g; with Mus musculus [10] it was 0.8 g; in the assay with Mus musculus [16] it was 2.8 g; in the assay on Mus musculus [19] it was 2.5 g. In addition, the Survivors in the assay with Mus musculus [3], with Mus musculus [4], in the assay with Mus musculus [5], in the assay on Mus musculus [14] and in the assay with Mus musculus [18] was 0 each time. In addition, in the assay with Mus musculus [6], testing at 750 mg/kg gave an inhibition in vivo of 50%. The molecule also returned an inhibition in vivo at 500 mg/kg in the assay on Mus musculus [7] of 19%. Moreover, the T/C with Mus musculus [9] is 86%; with Mus musculus [13], 104%; in the assay on Mus musculus [15], 88%; with Mus musculus [20] it was 98%; in the assay with Mus musculus [21] it was 92%. Besides, the inhibition in vivo at 125 mg/kg in the assay with Mus musculus [11] stood at 18%. This molecule showed an inhibition in vivo at 62.5 mg/kg in the assay with Mus musculus [12] of 8%. In the assay with Mus musculus [17], this molecule had an inhibition in vivo at 250 mg/kg of 15%.
For `Cc1cn([C@@H]2O[C@H](CO)C=C2C#N)c(=O)[nH]c1=O`, the pIC50 in assay [1] is 4.52; with L1210, 4.91.

Values taken from ChEMBL document CHEMBL1126568, “Nucleosides and nucleotides. 122. 2'-C-cyano-2'-deoxy-1-beta-D-arabinofuranosylcytosine and its derivatives. A new class of nucleoside with a broad antitumor spectrum” (J Med Chem, 1993).
